Activity calls are given as the source filed them. The rule behind the calls is not given here.
Experiments:
Assay type in all cases: cell-based
[1] = molecular target: T1, Retinoic acid receptor beta (Homo sapiens) (UniProt P10826); assay: Agonist activity at Gal4-LBD fused RARbeta (unknown origin) expressed in HEK293T cells at 10 uM after 14 to 16 hrs by dual-Glo luciferase assay
T1 sequence (whole entry): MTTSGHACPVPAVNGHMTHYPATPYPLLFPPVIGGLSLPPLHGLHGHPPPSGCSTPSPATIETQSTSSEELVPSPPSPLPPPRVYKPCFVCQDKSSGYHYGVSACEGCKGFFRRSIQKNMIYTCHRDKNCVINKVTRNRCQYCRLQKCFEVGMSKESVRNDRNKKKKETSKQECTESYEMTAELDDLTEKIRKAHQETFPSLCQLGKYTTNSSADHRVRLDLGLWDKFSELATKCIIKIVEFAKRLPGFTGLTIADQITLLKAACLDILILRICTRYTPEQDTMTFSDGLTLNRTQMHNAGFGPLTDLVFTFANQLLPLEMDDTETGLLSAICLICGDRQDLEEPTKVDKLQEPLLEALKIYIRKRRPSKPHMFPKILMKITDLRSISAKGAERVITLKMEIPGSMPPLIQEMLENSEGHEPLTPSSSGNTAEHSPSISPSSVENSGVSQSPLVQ
Outline: (§1)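 Gal4-hybrid reporter gene selectivity panel of related nuclear receptors (PPARα/β/γ, RARα/β/γ) in HEK293T cells. Activity is read as mean fold activation versus 0.1% DMSO vehicle, n ≥ 2.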

[2] = molecular target: T2, Peroxisome proliferator-activated receptor delta (Homo sapiens) (UniProt Q03181); assay: Agonist activity at Gal4-LBD fused PPARbeta (unknown origin) expressed in HEK293T cells at 10 uM after 14 to 16 hrs by dual-Glo luciferase assay; outline: as §1
T2 sequence (whole entry): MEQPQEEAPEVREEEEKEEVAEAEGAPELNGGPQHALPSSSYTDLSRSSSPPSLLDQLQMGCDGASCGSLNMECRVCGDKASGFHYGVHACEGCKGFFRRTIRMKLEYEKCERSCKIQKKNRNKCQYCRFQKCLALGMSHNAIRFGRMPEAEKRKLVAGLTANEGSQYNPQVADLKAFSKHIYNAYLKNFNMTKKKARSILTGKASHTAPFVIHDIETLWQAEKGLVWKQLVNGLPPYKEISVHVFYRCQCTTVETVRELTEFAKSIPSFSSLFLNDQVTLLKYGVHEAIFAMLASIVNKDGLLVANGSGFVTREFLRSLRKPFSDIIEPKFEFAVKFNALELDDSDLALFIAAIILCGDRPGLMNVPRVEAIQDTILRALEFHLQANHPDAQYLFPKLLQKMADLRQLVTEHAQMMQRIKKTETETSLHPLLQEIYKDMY

[3] = molecular target: T3, Retinoic acid receptor RXR-beta (Homo sapiens, UniProt P28702); assay: Agonist activity at Gal4-LBD fused RXRbeta (unknown origin) expressed in HEK293T cells after 14 to 16 hrs by dual-Glo luciferase assay
T3 sequence (P28702 whole entry): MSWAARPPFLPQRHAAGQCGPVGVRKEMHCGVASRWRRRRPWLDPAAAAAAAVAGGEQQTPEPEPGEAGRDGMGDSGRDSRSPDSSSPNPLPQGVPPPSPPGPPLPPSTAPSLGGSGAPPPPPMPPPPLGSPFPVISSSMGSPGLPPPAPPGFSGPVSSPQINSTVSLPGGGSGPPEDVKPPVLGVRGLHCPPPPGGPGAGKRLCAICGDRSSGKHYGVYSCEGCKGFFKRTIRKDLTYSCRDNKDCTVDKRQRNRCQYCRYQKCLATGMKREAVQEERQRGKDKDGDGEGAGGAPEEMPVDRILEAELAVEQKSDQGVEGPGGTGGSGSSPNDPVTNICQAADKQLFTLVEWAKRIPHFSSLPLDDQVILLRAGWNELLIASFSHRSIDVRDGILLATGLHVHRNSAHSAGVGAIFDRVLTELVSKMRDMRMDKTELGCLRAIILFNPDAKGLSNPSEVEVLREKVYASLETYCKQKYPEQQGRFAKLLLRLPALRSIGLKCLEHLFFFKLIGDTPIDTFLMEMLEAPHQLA
Outline: (§2)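 Gal4-hybrid RXRα/β/γ reporter gene assays in HEK293T cells. Fold activation is the maximal fold activation versus 0.1% DMSO.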

[4] = molecular target: T4, Retinoic acid receptor alpha (Homo sapiens) (UniProt P10276); assay: Agonist activity at Gal4-LBD fused RARalpha (unknown origin) expressed in HEK293T cells at 10 uM after 14 to 16 hrs by dual-Glo luciferase assay; outline: as §1
T4 sequence (whole entry): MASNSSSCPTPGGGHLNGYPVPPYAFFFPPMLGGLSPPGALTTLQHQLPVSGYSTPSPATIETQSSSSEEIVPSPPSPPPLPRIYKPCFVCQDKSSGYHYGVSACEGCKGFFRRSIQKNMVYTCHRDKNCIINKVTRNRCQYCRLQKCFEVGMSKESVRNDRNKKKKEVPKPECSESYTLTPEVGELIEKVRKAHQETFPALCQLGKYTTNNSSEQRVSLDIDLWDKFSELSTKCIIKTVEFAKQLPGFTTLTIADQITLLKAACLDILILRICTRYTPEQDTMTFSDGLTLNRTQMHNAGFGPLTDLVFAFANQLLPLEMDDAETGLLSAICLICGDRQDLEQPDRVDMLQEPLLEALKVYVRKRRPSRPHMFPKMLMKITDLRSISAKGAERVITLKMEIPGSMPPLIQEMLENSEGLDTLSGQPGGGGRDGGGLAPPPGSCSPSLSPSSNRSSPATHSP

[5] = molecular target: T5, Retinoic acid receptor RXR-alpha (Homo sapiens, UniProt P19793); assay: Agonist activity at Gal4-LBD fused RXRalpha (unknown origin) expressed in HEK293T cells after 14 to 16 hrs by dual-Glo luciferase assay; outline: as §2
T5 sequence (P19793 whole entry): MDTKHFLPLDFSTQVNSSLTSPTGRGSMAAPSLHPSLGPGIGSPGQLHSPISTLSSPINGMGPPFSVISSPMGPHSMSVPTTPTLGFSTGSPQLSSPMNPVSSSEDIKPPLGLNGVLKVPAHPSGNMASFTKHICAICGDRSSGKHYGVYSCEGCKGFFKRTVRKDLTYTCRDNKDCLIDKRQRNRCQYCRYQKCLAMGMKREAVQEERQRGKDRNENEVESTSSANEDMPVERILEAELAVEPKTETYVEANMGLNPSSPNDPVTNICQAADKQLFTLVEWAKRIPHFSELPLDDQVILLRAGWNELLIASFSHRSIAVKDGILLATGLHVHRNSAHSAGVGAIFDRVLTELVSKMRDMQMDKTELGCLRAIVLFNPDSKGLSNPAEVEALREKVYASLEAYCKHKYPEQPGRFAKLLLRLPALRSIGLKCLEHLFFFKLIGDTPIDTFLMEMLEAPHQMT

Structure (SMILES) | Activity [1] | Activity [2] | EC50 [3] [µM] | Activity [4] | EC50 [5] [µM]
Cc1cc(-c2cc(C(C)(C)C)cc(C(C)(C)C)c2)ccc1C(=O)O | Active | Active | 6.6 | Active | 
Cc1cc(-c2cc(C(F)(F)F)cc(C(F)(F)F)c2)ccc1CC(=O)O | Active | Active | 0.29 | Active | 0.21
Cc1cc(-c2ccc(C(=O)O)cc2)cc(C(C)(C)C)c1 |  |  | 12 |  | 8

— ChEMBL document CHEMBL4304816, “A Novel Biphenyl-based Chemotype of Retinoid X Receptor Ligands Enables Subtype and Heterodimer Preferences” (ACS Med Chem Lett, 2019)
